Residues, ends and D or L forms follow the SMILES beside them.
Legend:
[1] = target: T1, Proteasome Macropain subunit MB1 (Homo sapiens, UniProt P28074); assay: Negative allosteric modulation of SDS-activated human erythrocytes 20S proteasome chymotrypsin like activity using Suc-LLVY-AMC as substrate measured every 2 mins up to 60 mins by fluorescence assay
T1 sequence (P28074 whole entry): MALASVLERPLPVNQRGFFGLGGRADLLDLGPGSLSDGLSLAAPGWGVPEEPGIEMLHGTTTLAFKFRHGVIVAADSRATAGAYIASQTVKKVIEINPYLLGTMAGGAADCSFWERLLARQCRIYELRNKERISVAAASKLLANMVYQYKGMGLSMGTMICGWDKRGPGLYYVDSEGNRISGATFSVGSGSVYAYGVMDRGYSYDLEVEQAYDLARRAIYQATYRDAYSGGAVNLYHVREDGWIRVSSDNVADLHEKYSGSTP
Procedure, shortened: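 1.4 nM CP (0.001 mg/mL) in 50 mM Tris-HCl pH 8.0, activated with 0.005% SDS where stated, otherwise latent. Suc-LLVY-AMC at 100 μM final. AMC fluorescence read every 2 min up to 60 min at 37 °C. Activity relative to DMSO-treated enzyme, from at least three independent replicates. Peptide stocks 10 mM in DMSO.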

[2] = target: T1, Proteasome Macropain subunit MB1; assay: Non-competitive mixed-type inhibition of SDS-activated human erythrocytes 20S proteasome chymotrypsin like activity using Suc-LLVY-AMC as substrate measured every 2 mins up to 60 mins by fluorescence assay
Procedure, shortened: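 SDS-activated CP at 1.4 nM. Suc-LLVY-AMC varied from 20 to 200 μM at inhibitor levels of 0.05, 0.1 and 0.2 μM. Fluorescence read kinetically at 37 °C. […] Three independent replicates.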

[3] = target: T1, Proteasome Macropain subunit MB1; assay: Negative allosteric modulation of 1 uM Rpt5-activated human erythrocytes 20S proteasome chymotrypsin like activity using Suc-LLVY-AMC as substrate measured every 1 min up to 60 mins by fluorescence assay
Procedure, shortened: (§1)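 Suc-LLVY-AMC at 100 μM final. AMC fluorescence read every 1 min for 60 min at 37 °C. Activity relative to DMSO vehicle, at least three independent replicates.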

[4] = target: T1, Proteasome Macropain subunit MB1; assay: Negative allosteric modulation of 10 uM Rpt5-activated human erythrocytes 20S proteasome chymotrypsin like activity using Suc-LLVY-AMC as substrate measured every 1 min up to 60 mins by fluorescence assay; procedure, shortened: as §1
Fibroblast = assay: Cytotoxicity against human primary fibroblasts assessed as effect on cell viability up to 20 uM after 24 hrs by WST1 assay; type: cell-based
Procedure, shortened: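 Primary human fibroblasts GM04390 in DMEM with 10% heat-inactivated FBS and antibiotics, at 3% O2, 5% CO2, 37 °C; seeded at 100 000 cells/mL, switched to Optimem at 24 h, exposed at 48 h to 0.1–20 μM peptide or DMSO for 24 h. Viability read by WST-1 (10% reagent, 4 h), absorbance 450 nm.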

CC(C)C[C@H](NC(=O)[C@H](Cc1ccc(O)cc1)NC(=O)[C@H](CCCNC(=N)N)NC(=O)[C@H](CCCNC(=N)N)NC(=O)[C@@H](N)CCCNC(=N)N)C(=O)N1CCC[C@H]1C(=O)N[C@@H](CCCNC(=N)N)C(=O)N[C@@H](Cc1c[nH]c2ccccc12)C(=O)NCC(N)=O (H-RRRYLPRWG-NH2) gave an IC50 ([1]; read-out: IC50) of 82 nM and a Ki [2] of 10.1 nM.
In the case of CC(C)C[C@H](NC(=O)[C@H](Cc1ccc(O)cc1)NC(=O)[C@H](CCCNC(=N)N)NC(=O)[C@H](CCCNC(=N)N)NC(=O)[C@@H](N)CCCNC(=N)N)C(=O)N1CCC[C@H]1C(=O)N[C@@H](CCCNC(=N)N)C(=O)N[C@@H](Cc1c[nH]c2ccccc12)C(=O)NCC(=O)O (H-RRRYLPRWG-OH), the IC50 ([1]; read-out: IC50) is reported as 111 nM.
Work on CC(C)C[C@H](NC(=O)[C@H](Cc1ccc(O)cc1)NC(=O)[C@@H]1CCCN1C(=O)[C@@H]1CCCN1C(=O)[C@H](CCCNC(=N)N)NC(=O)[C@@H]1CCCN1C(=O)[C@H](CCCNC(=N)N)NC(=O)[C@H](CCCNC(=N)N)NC(=O)[C@@H](N)CCCNC(=N)N)C(=O)N1CCC[C@H]1C(=O)N[C@@H](CCCNC(=N)N)C(=O)N[C@@H](Cc1ccccc1)C(=O)NCC(=O)O (H-RRRPRPPYLPRFG-OH) yielded an IC50 ([1]; read-out: IC50) of 99 nM.
With CC(C)C[C@H](NC(=O)[C@@H]1CCCN1C(=O)[C@@H]1CCCN1C(=O)[C@@H]1CCCN1C(=O)[C@@H]1CCCN1C(=O)[C@H](CCCNC(=N)N)NC(=O)[C@H](CCCNC(=N)N)NC(=O)[C@@H](N)CCCNC(=N)N)C(=O)N[C@@H](Cc1ccc(O)cc1)C(=O)N[C@@H](C)C(=O)O (H-RRRPPPPLYA-OH) the IC50 [1] was “Not Active”.
With CC(C)C[C@H](NC(=O)[C@H](Cc1ccc(O)cc1)NC(=O)[C@@H]1CCCN1C(=O)[C@@H]1CCCN1C(=O)[C@H](CCCNC(=N)N)NC(=O)[C@@H]1CCCN1C(=O)[C@H](CCCNC(=N)N)NC(=O)[C@H](CCCNC(=N)N)NC(=O)[C@@H](N)CCCNC(=N)N)C(=O)N1CCC[C@H]1C(=O)N[C@@H](CCCNC(=N)N)C(=O)N[C@@H](Cc1c[nH]c2ccccc12)C(=O)NCC(N)=O (H-RRRPRPPYLPRWG-NH2) the IC50 ([1]; read-out: IC50) was 113 nM.
Compound CC(C)C[C@H](NC(=O)[C@H](Cc1ccc(O)cc1)NC(=O)[C@@H]1CCCN1C(=O)[C@@H]1CCCN1C(=O)[C@H](CCCNC(=N)N)NC(=O)[C@@H]1CCCN1C(=O)[C@H](CCCNC(=N)N)NC(=O)[C@H](CCCNC(=N)N)NC(=O)[C@@H](N)CCCNC(=N)N)C(=O)N1CCC[C@H]1C(=O)N[C@@H](CCCNC(=N)N)C(=O)N[C@@H](Cc1c[nH]c2ccccc12)C(=O)NCC(=O)O (H-RRRPRPPYLPRWG-OH) has an IC50 ([1]; read-out: IC50) of 50 nM, a Ki [2] of 4.8 nM and an IC50 [3] of 560 nM. The IC50 [4] was 500 nM.
With C[C@H](NC(=O)[C@H](Cc1ccc(O)cc1)NC(=O)[C@H](Cc1ccc(O)cc1)NC(=O)[C@@H]1CCCN1C(=O)[C@@H]1CCCN1C(=O)[C@@H]1CCCN1C(=O)[C@@H]1CCCN1C(=O)[C@H](CCCNC(=N)N)NC(=O)[C@H](CCCNC(=N)N)NC(=O)[C@@H](N)CCCNC(=N)N)C(=O)O (H-RRRPPPPYYA-OH) the IC50 [1] was “Not Active” and the Activity (Fibroblast) was “Non-Toxic”.

Source: ChEMBL document CHEMBL4371016, “Proline- and Arginine-Rich Peptides as Flexible Allosteric Modulators of Human Proteasome Activity” (J Med Chem, 2019)
